WT yeast gro inh – growth inhibition of WT strain, primary screen, mitochondrial fusion inhibitor project, WT and mutant strains, chemical genetic; mitochondrial fusion phenotypic screen; inhibition, % at 10 µM; 190,000 compounds, 2.1% hits; in the data active = inhibition above about 58%; tested in S. cerevisiae
CHOP inhibitor – inhibitors of CHOP promoter induction, primary screen, cell-based, unfolded protein response, luciferase reporter; inhibition, % at 10 µM; CHO-K1 CHOP-promoter luciferase, tunicamycin-induced, 15-18 h; 220,000 compounds, 3.8% hits;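 active = compounds that reduced the stress-induced luciferase reporter signal by more than about 70% of percent inhibition, limit read from the data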;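 also: 0% = tunicamycin plus vehicle and 100% = wells without tunicamycin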
GRIN3A LBD mod – binders of NR3A ligand-binding domain, primary screen, biophysical, differential scanning fluorimetry, uHTS. Glutamate receptor ionotropic, NMDA 3A (GRIN3A) ligand-binding domain. NR3A LBD differential scanning fluorimetry, Tm shift; 0% = protein alone, 100% = glycine-bound protein. Tm shift relative to glycine control, % at 25 µM. 340,000 compounds, 2.5% hits;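 active = melting temperature shift of at least 10% of the positive control shift, at one fixed dose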
EBV gp42 block – Epstein-Barr virus gp42 inhibitors, primary screen, biochemical, uHTS, fluorescence polarization | Glycoprotein 42 (Epstein-Barr virus (strain AG876)), Q1HVG2 | Fluorescence polarization binding assay, mP read-out | AID 1085, 2008 | inhibition, % (tested at 21.74 µM) | 220,000 compounds, 0.42% hits; in the data active = inhibition above about 50%
Target sequence (Q1HVG2 whole entry, looked up): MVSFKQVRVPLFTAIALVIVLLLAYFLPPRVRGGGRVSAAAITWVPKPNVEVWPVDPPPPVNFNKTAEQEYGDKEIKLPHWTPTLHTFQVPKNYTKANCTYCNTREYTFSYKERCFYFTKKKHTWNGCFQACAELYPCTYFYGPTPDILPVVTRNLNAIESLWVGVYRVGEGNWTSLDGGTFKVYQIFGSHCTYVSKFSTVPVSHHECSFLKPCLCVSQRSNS
MPTP inh – mitochondrial permeability transition pore inhibitors, primary screen, biochemical, isolated mouse mitochondria, absorbance; Ca2+ swelling absorbance, 30 min; inhibition, % at 10 µM; 360,000 compounds, 1.4% hits; AID 602449, 2012;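 active = inhibition of 50% or more, scaled per plate between neutral and stimulator controls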;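 also: 0% = DMSO wells given calcium and 100% = 1 mM EGTA wells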
TbMetRS inhib – T. brucei MetRS inhibitors, primary screen, biochemical, luminescence; purified T. brucei MetRS, ATP depletion, Kinase-Glo luminescence; inhibition, % at 11.9 µM; 360,000 compounds, 0.4% hits; methionyl-tRNA synthetase (Trypanosoma brucei brucei);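 active = inhibition above a per-plate cutoff of the control wells' mean inhibition plus 3 SD, cut at about 5.5% in these data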;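 also: 0% = DMSO wells median and 100% = median of wells with control inhibitor compound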
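System: purified T. brucei MetRS enzyme / Detection: Kinase-Glo luciferase luminescence reporting remaining unconsumed ATP / Medium: HEPES buffer with MgCl2, KCl, DTT, spermine, BSA, pyrophosphatase / Replication: singlicate, one well per compound / Evaluation: percent inhibition relative to median high and low control wells / Schedule: 2 h aminoacylation at 25 °C after 15 min preincubation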
MPTP counter – fluorescence retest of MPTP screen hits in isolated mitochondria, single concentration; shares compounds with MPTP inh; 5,000 compounds, 78% hits; inhibition, % at 10 µM; membrane potential, Rhodamine 123 fluorescence; AID 624504, 2012; in the data active = inhibition above about 22%;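 also: 0% = DMSO vehicle and 100% = positive control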
MPTP abs DR – mitochondrial permeability transition pore inhibitors, dose response, biochemical, absorbance, uHTS hits; shares compounds with MPTP inh; isolated mitochondria swelling; IC50, µM; 780 compounds, 58% hits; AID 651561, 2012; in the data active = IC50 below about 20 µM
MPTP counter DR – fluorescent counter-screen in isolated mitochondria, dose response, counter-screen for MPTP inhibitor project, biochemical, fluorescence, uHTS hits; shares compounds with MPTP inh; isolated mitochondria counterscreen, fluorescence read-out; IC50, µM; 780 compounds, 49% hits; AID 651564, 2012; in the data active = IC50 below about 80 µM
Numbers without * were called inactive; i = inactive; nt = no result shown. This is a sample that favours compounds with a hit; in the whole collection about 6.4% have one here.

SMILES | WT yeast gro inh | CHOP inhibitor | GRIN3A LBD mod | EBV gp42 block | MPTP inh | TbMetRS inhib | MPTP counter | others
O=C(Cc1ccc(S(=O)(=O)N2CCCCC2)s1)Nc1ccc(F)c(F)c1 | 21 | 25 | 3 | 6 | 67* | 1 | 83*
COc1ccc(/C=C/C(=O)OCC(=O)c2ccc3c(c2)NC(=O)CO3)cc1 | nt | 2 | 2 | -9 | 1 | 0 | nt
CCN1CCN(Cc2ccc(NC(=O)Nc3ccc(SC)cc3)cc2)CC1 | -14 | 25 | 0 | -15 | 52* | -1 | -10 | MPTP abs DR=i;MPTP counter DR=>80
Cc1ccc(F)c(NC(=O)/C(C#N)=C(\O)c2ccc(C(C)(C)C)cc2)c1 | 10 | -3 | 3 | -7 | 83* | 0 | 71*
C=CCN(CC=C)CCOc1ccccc1F | -10 | 19 | -1 | -1 | 1 | -1 | nt
CN(C)c1nc(-c2ccccc2)nc(-c2ccc(Cl)cc2)c1C#N | -4 | -6 | -3 | -13 | 20 | 0 | nt
Cc1oc(S(=O)(=O)N2CCCCC2)cc1NC(=O)Nc1ccc(Cl)cc1 | nt | -3 | 9 | 4 | 84* | 2 | 79*
COc1ccc(N2CCN(C(=O)CN(c3ccc(OC)cc3)S(=O)(=O)c3ccccc3)CC2)cc1 | nt | nt | 1 | nt | 0 | 0 | nt
Cn1c(=O)c2c(SCC(=O)NCC3CCCO3)nc(-c3ccccc3Cl)nc2n(C)c1=O (stereo not drawn) | nt | nt | 2 | nt | -1 | 0 | nt
CC(=O)c1c(C)[nH]c(C(=O)Nc2ccc(C)c(S(=O)(=O)Nc3ccc(C)cc3C)c2)c1C | nt | -17 | 1 | -25 | 92* | 1 | 72*
Cc1ccccc1NC(=S)Nc1ccc(Br)cc1 | 49 | 10 | -2 | -1 | 80* | 0 | 83*
O=[N+]([O-])c1cccc(-c2nc(-c3cccs3)c(-c3cccs3)[nH]2)c1 | 38 | 46 | 6 | 8 | 104* | -1 | 53*
CCN1CCN(c2ccc(S(=O)(=O)N3CCCCC3)cc2NC(=O)/C=C/c2ccc(F)cc2)CC1 | nt | nt | 1 | nt | 78* | 0 | -18 | MPTP abs DR=i
CCOc1ccc(C(=O)Nc2ccc(N3CCN(C)CC3)cc2)cc1Br | 5 | -37 | 0 | -14 | 60* | -1 | -15 | MPTP abs DR=18*;MPTP counter DR=>80
O=C(Nc1ccc([N+](=O)[O-])cc1)N1CCc2ccccc2C1 | nt | nt | -2 | nt | 0 | 1 | nt
CCOC(=O)N1CCN(C(=S)NC(=O)c2nn(C)cc2Br)CC1 | -8 | -19 | 2 | -17 | 0 | 0 | nt
Cc1noc(C)c1CSc1nc2ccccc2nc1NS(=O)(=O)c1ccc(Cl)cc1 | -9 | nt | 5 | 8 | 88* | 0 | 87*
COc1ccc(C2=C/C(=C\c3cccc(OC(C)=O)c3)C(=O)O2)cc1 | 20 | 21 | -15 | -5 | 57* | -1 | 60*
Cc1cccc(Nc2nc(NCc3ccco3)c3ccccc3n2)c1 | 98* | 69 | 4 | 33 | 91* | 1 | 90*
COc1ccc(-c2noc(CCC(=O)NCc3cc(Br)ccc3OC)n2)cc1 | 2 | 45 | -6 | -13 | 0 | 0 | nt
CC(C)NC(=S)N/N=C/c1cc(Br)ccc1O | 38 | 77* | -2 | 0 | 93* | 0 | 61*
COc1ccccc1NC(=O)Nc1ccc(F)c(F)c1 | 10 | 18 | 23* | 4 | 81* | 0 | 68*
CC(C)C(=O)NC(c1ccc([N+](=O)[O-])cc1)c1c(O)ccc2ccccc12 (stereo not drawn) | 34 | 22 | -1 | -17 | 87* | 1 | 77*
CCOc1ccccc1CNS(=O)(=O)c1ccc(-c2cnc(C3CC3)o2)cc1 | nt | nt | -5 | nt | 51* | 0 | 84*
CO[C@@H]1CN(C)C(=O)c2cc(NC(=O)Nc3ccc4c(c3)OCO4)ccc2OC[C@@H](C)N(C)C[C@H]1C | nt | nt | nt | nt | -2 | 0 | nt
SMILES | WT yeast gro inh | CHOP inhibitor | GRIN3A LBD mod | EBV gp42 block | MPTP inh | TbMetRS inhib | MPTP counter | others
O=C(Nc1nc2ccccc2s1)Nc1ccc(F)cc1F | nt | nt | -3 | nt | 5 | 0 | nt
C/C(Nc1ccc(C)cc1)=C(/C#N)C(N)=O | 12 | 19 | -1 | -1 | 0 | 0 | nt
O=C(NCc1csc2ccccc12)Nc1cc(Cl)cc(Cl)c1 | nt | 86* | 21* | 1 | 86* | 0 | 76*
CC1=NN(c2nc(-c3ccc(Cl)cc3)cs2)C(=O)C1 | -29 | 10 | 19* | 2 | 60* | 0 | 17 | MPTP abs DR=13*;MPTP counter DR=<2.5*
CCCCNC(=O)c1sc(=S)n2c1[nH]c(=O)c1ccccc12 | -7 | 15 | -3 | 5 | 96* | 0 | 80*
CCc1ccc2[nH]c(=O)c(CN(CCCN3CCOCC3)C(=O)Nc3ccc(Cl)cc3)cc2c1 | -3 | 58 | -5 | 8 | 6 | 0 | nt
COC(=O)c1c(NC(=O)CCCC(=O)O)sc(C)c1C | -2 | 6 | -2 | 5 | 0 | -1 | nt
Cc1cc(C)n2nc(SCN3C(=O)c4ccccc4C3=O)nc2n1 | 0 | -42 | -13 | 24 | 2 | -1 | nt
CCN(CC(=O)Nc1ccc(NC(C)=O)cc1)C(=O)c1oc2c(ccc3ccccc32)c1C | nt | nt | 0 | nt | 0 | 0 | nt
CCOC(=O)CN(C)C(=O)CCc1nnc(-c2ccc(-c3ccccc3)cc2)o1 | nt | nt | -1 | nt | -1 | 0 | nt
COC(=O)c1c(NC(=O)c2nc3ccccc3s2)sc2c1CC(C)(C)NC2(C)C | 83* | 67 | 0 | -9 | 60* | -1 | -9 | MPTP abs DR=i;MPTP counter DR=>80
COc1ccc(C(=O)OCC(=O)c2ccc(F)cc2)cc1OC | nt | nt | 0 | nt | 0 | 0 | nt
CC1CCc2c(C(=O)Nc3ccc(OC(F)(F)F)cc3)csc2C1 (stereo not drawn) | 35 | 63 | 6 | -20 | 95* | -1 | 29*
Cc1ccc(Cl)cc1N1CCN(S(C)(=O)=O)CC1 | 2 | -14 | -1 | 7 | -1 | 0 | nt
COc1ccc(-n2c(N)c(C(=O)NCc3ccco3)c3nc4ccccc4nc32)cc1 | -21 | -10 | -6 | 3 | -1 | -1 | nt
N#Cc1cc(C(=O)c2cc(Br)ccc2O)cn(C2CCCCC2)c1=O | 12 | 57 | 2 | -5 | 94* | 0 | 82*
